ChEMBL document CHEMBL1155055, “Novel aminopeptidase N inhibitors derived from 1,3,4-thiadiazole scaffold” (Bioorg Med Chem, 2008)
Activity calls are given as the source filed them. The rule behind the calls is not given here.

Key:
[1] = target: 72 kDa type IV collagenase (Homo sapiens, UniProt P08253); assay: Inhibition of MMP2
Procedure, shortened: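 Gelatinase (MMP-2), substrate and inhibitor in 50 mmol/L sodium borate pH 8.5, 30 min at 37 °C; then 0.03% TNBS added, further 20 min incubation; absorbance read at 450 nm.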

[2] = target: T1, Aminopeptidase N (Sus scrofa, UniProt P15145); assay: Inhibition of pig kidney microsomes aminopeptidase N
T1 sequence (P15145 whole entry): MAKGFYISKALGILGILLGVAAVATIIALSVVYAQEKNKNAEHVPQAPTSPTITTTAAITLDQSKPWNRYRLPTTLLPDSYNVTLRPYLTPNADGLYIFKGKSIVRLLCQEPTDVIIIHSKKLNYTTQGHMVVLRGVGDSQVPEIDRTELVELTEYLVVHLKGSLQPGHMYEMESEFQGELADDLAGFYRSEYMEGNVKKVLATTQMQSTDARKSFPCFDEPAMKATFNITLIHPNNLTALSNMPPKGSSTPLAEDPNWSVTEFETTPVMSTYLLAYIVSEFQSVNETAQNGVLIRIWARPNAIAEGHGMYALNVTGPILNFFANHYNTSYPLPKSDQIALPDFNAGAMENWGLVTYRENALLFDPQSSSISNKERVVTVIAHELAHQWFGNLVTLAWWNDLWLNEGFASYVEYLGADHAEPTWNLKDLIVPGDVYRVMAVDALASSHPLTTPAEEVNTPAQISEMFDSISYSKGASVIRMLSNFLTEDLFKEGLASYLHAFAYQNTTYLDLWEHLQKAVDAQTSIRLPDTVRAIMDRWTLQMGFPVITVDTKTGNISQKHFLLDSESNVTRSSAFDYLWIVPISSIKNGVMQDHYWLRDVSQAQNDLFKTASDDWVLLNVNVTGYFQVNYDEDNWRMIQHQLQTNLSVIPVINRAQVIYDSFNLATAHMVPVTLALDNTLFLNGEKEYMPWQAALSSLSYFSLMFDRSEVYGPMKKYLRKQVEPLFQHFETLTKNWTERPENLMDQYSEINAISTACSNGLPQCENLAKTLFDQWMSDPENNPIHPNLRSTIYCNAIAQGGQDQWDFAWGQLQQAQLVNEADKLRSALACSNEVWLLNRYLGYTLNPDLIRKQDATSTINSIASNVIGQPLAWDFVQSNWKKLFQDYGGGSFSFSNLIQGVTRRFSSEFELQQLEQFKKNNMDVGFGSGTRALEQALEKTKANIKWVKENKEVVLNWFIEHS

Structure (SMILES)	Activity [1]	IC50 [2] [µM]	IC50 [1] [µM]
C[C@@H](NC(=O)/C=C/c1ccc(O)cc1)C(=O)Nc1nnc(-c2ccc(F)cc2)s1	inactive	115	
C[C@@H](NC(=O)/C=C/c1ccc(O)cc1)C(=O)Nc1nnc(-c2ccc(Br)cc2)s1	inactive	35.3	
COc1ccc(/C=C/C(=O)N[C@H](C)C(=O)Nc2nnc(-c3ccc(Cl)cc3)s2)cc1	inactive	135	
COc1ccc(/C=C/C(=O)N[C@H](C)C(=O)Nc2nnc(-c3ccc(Br)cc3)s2)cc1	inactive	108	
C[C@@H](NC(=O)/C=C/c1ccc(O)cc1)C(=O)Nc1nnc(-c2ccc(Cl)cc2)s1	inactive	105	
C[C@@H](NC(=O)/C=C/c1ccc(O)cc1)C(=O)Nc1nnc(-c2ccc([N+](=O)[O-])cc2)s1	inactive	54.1	
C[C@@H](NC(=O)/C=C/c1ccccc1)C(=O)Nc1nnc(-c2ccc([N+](=O)[O-])cc2)s1	inactive	84.7	
COc1ccc(/C=C/C(=O)N[C@H](C)C(=O)Nc2nnc(-c3ccc(C)cc3)s2)cc1	inactive	141	
Cc1ccc(-c2nnc(NC(=O)[C@@H](C)NC(=O)/C=C/c3ccccc3)s2)cc1	inactive	206	
C[C@@H](NC(=O)/C=C/c1ccccc1)C(=O)Nc1nnc(-c2ccc(Cl)cc2)s1	inactive	153	
COc1ccc(-c2nnc(NC(=O)[C@@H](C)NC(=O)/C=C/c3ccc(O)cc3)s2)cc1	inactive	68.8	
Cc1ccc(-c2nnc(NC(=O)[C@@H](C)NC(=O)/C=C/c3ccc(O)cc3)s2)cc1	inactive	127	

Next, values leading:

Activity [1]	IC50 [2] [µM]	IC50 [1] [µM]	Structure (SMILES)
inactive	90.7		COc1ccc(/C=C/C(=O)N[C@H](C)C(=O)Nc2nnc(-c3ccc(F)cc3)s2)cc1
		9.5	CC(C)C[C@H](NC(=O)[C@@H](O)[C@H](N)Cc1ccccc1)C(=O)O [UBENIMEX]
inactive	115		C[C@@H](NC(=O)/C=C/c1ccccc1)C(=O)Nc1nnc(-c2ccc(Br)cc2)s1
inactive	31.4		COc1ccc(-c2nnc(NC(=O)[C@@H](C)NC(=O)/C=C/c3ccccc3)s2)cc1
	44.6	297	COc1ccc(/C=C/C(=O)N[C@H](C)C(=O)Nc2nnc(-c3ccc([N+](=O)[O-])cc3)s2)cc1
inactive	124		C[C@@H](NC(=O)/C=C/c1ccc(O)cc1)C(=O)Nc1nnc(-c2ccccc2)s1
inactive	78.5		COc1ccc(/C=C/C(=O)N[C@H](C)C(=O)Nc2nnc(-c3ccc(OC)cc3)s2)cc1
inactive	131		COc1ccc(/C=C/C(=O)N[C@H](C)C(=O)Nc2nnc(-c3ccccc3)s2)cc1
inactive	216		C[C@@H](NC(=O)/C=C/c1ccccc1)C(=O)Nc1nnc(-c2ccccc2)s1
inactive	183		C[C@@H](NC(=O)/C=C/c1ccccc1)C(=O)Nc1nnc(-c2ccc(F)cc2)s1
